Blank lines part the entries; values can stand above or below the compound they belong to.
How the values were obtained:
[1] = target: T1, Sphingosine 1-phosphate receptor 1 (Homo sapiens, UniProt P21453); assay: Agonist activity at human S1P1 receptor assessed as cAMP accumulation by HTRF assay relative to S1P; type: functional
[2] = target: T1, Sphingosine 1-phosphate receptor 1; assay: Agonist activity at human S1P1 receptor by beta-arrestin recruitment assay relative to S1P
[3] = target: T2, Sphingosine 1-phosphate receptor 5 (Homo sapiens, UniProt Q9H228); assay: Agonist activity at human S1P5 receptor by beta-arrestin recruitment assay relative to S1P
T2 sequence (Q9H228 whole entry): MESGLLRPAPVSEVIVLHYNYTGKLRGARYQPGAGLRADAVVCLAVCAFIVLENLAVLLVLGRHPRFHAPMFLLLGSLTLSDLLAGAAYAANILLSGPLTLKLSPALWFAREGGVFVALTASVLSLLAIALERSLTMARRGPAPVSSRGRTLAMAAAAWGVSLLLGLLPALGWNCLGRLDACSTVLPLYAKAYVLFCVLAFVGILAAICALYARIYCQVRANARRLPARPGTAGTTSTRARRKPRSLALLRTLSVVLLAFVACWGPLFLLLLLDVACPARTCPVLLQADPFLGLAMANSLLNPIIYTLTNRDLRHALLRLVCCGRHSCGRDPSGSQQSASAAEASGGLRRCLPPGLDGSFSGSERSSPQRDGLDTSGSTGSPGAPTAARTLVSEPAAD

[4] = target: T1, Sphingosine 1-phosphate receptor 1; assay: Agonist activity at human S1P1 receptor assessed as cAMP accumulation by HTRF assay; type: functional
Method in brief: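 S1P1 engagement measured as cyclase activity in a homogeneous time-resolved fluorescence (HTRF) assay.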

[5] = target: T1, Sphingosine 1-phosphate receptor 1; assay: Agonist activity at human S1P1 receptor by beta-arrestin recruitment assay
[6] = target: Sphingosine 1-phosphate receptor 2 (Homo sapiens, UniProt O95136); assay: Agonist activity at human S1P2 receptor by beta-arrestin recruitment assay
Sequence of Sphingosine 1-phosphate receptor 2 (O95136 whole entry): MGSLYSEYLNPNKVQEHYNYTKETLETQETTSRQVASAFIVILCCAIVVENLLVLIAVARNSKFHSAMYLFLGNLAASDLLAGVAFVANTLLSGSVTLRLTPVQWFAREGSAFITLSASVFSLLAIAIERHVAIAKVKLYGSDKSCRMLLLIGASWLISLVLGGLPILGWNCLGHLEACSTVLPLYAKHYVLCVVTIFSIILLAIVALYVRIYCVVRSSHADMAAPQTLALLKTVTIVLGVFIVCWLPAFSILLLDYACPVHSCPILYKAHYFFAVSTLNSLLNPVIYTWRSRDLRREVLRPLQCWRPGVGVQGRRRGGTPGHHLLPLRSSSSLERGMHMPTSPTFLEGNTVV

[7] = target: Sphingosine 1-phosphate receptor 3 (Homo sapiens, UniProt Q99500); assay: Agonist activity at human S1P3 receptor by beta-arrestin recruitment assay
Sequence of Sphingosine 1-phosphate receptor 3 (Q99500 whole entry): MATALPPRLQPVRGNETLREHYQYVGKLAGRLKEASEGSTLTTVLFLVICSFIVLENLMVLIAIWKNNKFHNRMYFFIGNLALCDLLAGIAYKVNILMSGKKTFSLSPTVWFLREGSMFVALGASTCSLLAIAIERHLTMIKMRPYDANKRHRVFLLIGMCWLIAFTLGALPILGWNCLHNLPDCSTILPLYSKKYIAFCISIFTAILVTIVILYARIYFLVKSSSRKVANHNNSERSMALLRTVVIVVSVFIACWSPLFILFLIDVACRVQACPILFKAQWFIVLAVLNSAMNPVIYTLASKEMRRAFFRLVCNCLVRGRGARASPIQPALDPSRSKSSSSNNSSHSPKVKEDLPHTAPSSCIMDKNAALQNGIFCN

[8] = target: T3, Sphingosine 1-phosphate receptor 4 (Homo sapiens, UniProt O95977); assay: Agonist activity at human S1P4 receptor by beta-arrestin recruitment assay
T3 sequence (O95977 whole entry): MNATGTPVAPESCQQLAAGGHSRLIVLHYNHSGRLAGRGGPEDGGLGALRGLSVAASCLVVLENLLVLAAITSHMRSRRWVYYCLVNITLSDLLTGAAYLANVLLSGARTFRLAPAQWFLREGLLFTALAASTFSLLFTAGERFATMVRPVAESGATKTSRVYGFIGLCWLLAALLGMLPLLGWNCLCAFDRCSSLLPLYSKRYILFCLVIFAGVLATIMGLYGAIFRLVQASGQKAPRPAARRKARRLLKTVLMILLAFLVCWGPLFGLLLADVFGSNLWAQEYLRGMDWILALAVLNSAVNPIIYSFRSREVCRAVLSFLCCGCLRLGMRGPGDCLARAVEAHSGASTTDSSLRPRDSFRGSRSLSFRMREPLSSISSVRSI

[9] = target: T2, Sphingosine 1-phosphate receptor 5; assay: Agonist activity at human S1P5 receptor by beta-arrestin recruitment assay
[10] = target: T4, Sphingosine 1-phosphate receptor 4 (Homo sapiens) (UniProt O95977); assay: Agonist activity at human S1P4 receptor by beta-arrestin recruitment assay relative to S1P
T4 sequence (whole entry): T3 sequence (O95977 whole entry)

T1 sequence (P21453 whole entry): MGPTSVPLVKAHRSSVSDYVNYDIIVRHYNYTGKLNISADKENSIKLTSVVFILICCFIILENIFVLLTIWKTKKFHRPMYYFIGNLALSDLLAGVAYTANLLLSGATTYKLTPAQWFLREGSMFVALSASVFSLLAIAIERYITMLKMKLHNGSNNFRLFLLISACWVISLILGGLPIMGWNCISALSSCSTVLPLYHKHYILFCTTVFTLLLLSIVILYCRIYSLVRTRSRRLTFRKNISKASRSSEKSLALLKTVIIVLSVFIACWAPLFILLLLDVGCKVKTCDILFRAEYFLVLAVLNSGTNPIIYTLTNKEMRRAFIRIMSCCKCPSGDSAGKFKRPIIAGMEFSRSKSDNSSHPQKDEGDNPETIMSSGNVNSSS

SMILES: CC(C)Oc1ccc(COc2ccc3c(c2)cc2n3CCC2CC(=O)O)cc1C(F)(F)F (single isomer, unassigned; enantiomer 2) [listing 1 of 2 here]
EC50 [4]: 0.64 nM | EC50 [5]: 40 nM | EC50 [6]: > 10000 nM | EC50 [7]: > 10000 nM | EC50 [8]: > 10000 nM | EC50 [9]: > 10000 nM

SMILES: O=C(O)CC1CCn2c1cc1cc(OCc3ccc(C4CCCC4)c(C(F)(F)F)c3)ccc12 (stereo in doubt; 12a)
Emax [1]: 97% | Emax [2]: 105% | Emax [10]: 47% | Emax [3]: 83%

SMILES: CC(C)Oc1ccc(COc2ccc3c(c2)cc2n3CCC2CC(=O)O)cc1C(F)(F)F (single isomer, unassigned; enantiomer 1) [listing 1 of 2 here]
EC50 [4]: 0.067 nM | EC50 [5]: 8.6 nM | EC50 [6]: > 10000 nM | EC50 [7]: > 10000 nM | EC50 [8]: > 10000 nM | EC50 [9]: > 10000 nM

SMILES: O=C(O)CC1CCn2c1cc1cc(OCc3ccc(C4CCCC4)c(C(F)(F)F)c3)ccc12 (stereo in doubt; 12b) [listing 1 of 2 here]
Emax [1]: 100% | Emax [2]: 100% | Emax [10]: 49% | Emax [3]: 59%

SMILES: N#Cc1cc(COc2ccc3c(c2)cc2n3CCC2CC(=O)O)ccc1C1CCCC1 (racemic)
EC50 [4]: 0.49 nM | Emax [1]: 92%

SMILES: O=C(O)CC1CCn2c1cc1cc(OCc3ccc(OCF)c(C(F)(F)F)c3)ccc12 (racemic)
EC50 [4]: 6.7 nM | Emax [1]: 119%

SMILES: O=C(O)CC1CCn2c1cc1cc(OCc3ccc(Cl)c(C(F)(F)F)c3)ccc12 (racemic)
EC50 [4]: 150 nM | Emax [1]: 116%

SMILES: N#Cc1ccc(COc2ccc3c(c2)cc2n3CCC2CC(=O)O)cc1C(F)(F)F (racemic)
EC50 [4]: 83 nM | Emax [1]: 104%

SMILES: O=C(O)CC1CCn2c1cc1cc(OCc3ccc(C4CCCC4)c(C(F)(F)F)c3)ccc12 (racemic) [listing 1 of 2 here]
EC50 [4]: 0.095 nM

SMILES: O=C(O)CC1CCn2c1cc1cc(OCc3ccc(OCC4CC4)c(C(F)(F)F)c3)ccc12 (racemic)
EC50 [4]: 1.1 nM | Emax [1]: 100%

SMILES: CC(C)Oc1ccc(COc2ccc3c(c2)cc2n3CCC2CC(=O)O)cc1C(F)(F)F (single isomer, unassigned; enantiomer 1) [listing 2 of 2 here]
Emax [1]: 107% | Emax [2]: 108%

SMILES: CC(C)Oc1ccc(COc2ccc3c(c2)cc2n3CCC2CC(=O)O)cc1C(F)(F)F (racemic) [listing 1 of 2 here]
Emax [1]: 112%

SMILES: O=C(O)CC1CCn2c1cc1cc(OCc3ccc(C4CCCC4)c(C(F)(F)F)c3)ccc12 (racemic) [listing 2 of 2 here]
Emax [1]: 108%

SMILES: O=C(O)CC1CCn2c1cc1cc(OCc3ccc(C4CCCC4)c(C(F)(F)F)c3)ccc12 (stereo in doubt; 12b) [listing 2 of 2 here]
EC50 [4]: 0.32 nM | EC50 [5]: 20 nM | EC50 [6]: > 10000 nM | EC50 [7]: > 10000 nM | EC50 [8]: 420 nM | EC50 [9]: 81 nM

The remaining lines, values ahead:

Emax [1]: 104% | Emax [2]: 122% | Emax [3]: 133%
SMILES: CC(C)Oc1ccc(COc2ccc3c(c2)cc2n3CCC2CC(=O)O)cc1C#N (stereo in doubt; 19b) [listing 1 of 2 here]

EC50 [4]: 0.15 nM
SMILES: CC(C)Oc1ccc(COc2ccc3c(c2)cc2n3CCC2CC(=O)O)cc1C#N (racemic) [listing 1 of 2 here]

EC50 [4]: 1.5 nM | EC50 [5]: 160 nM | EC50 [6]: > 10000 nM | EC50 [7]: > 10000 nM | EC50 [8]: > 10000 nM | EC50 [9]: 9800 nM
SMILES: CC(C)Oc1ccc(COc2ccc3c(c2)cc2n3CCC2CC(=O)O)cc1C#N (stereo in doubt; 19b) [listing 2 of 2 here]

EC50 [4]: 38 nM | Emax [1]: 122%
SMILES: COc1ccc(COc2ccc3c(c2)cc2n3CCC2CC(=O)O)cc1C#N (racemic)

Emax [1]: 105%
SMILES: CC(C)Oc1ccc(COc2ccc3c(c2)cc2n3CCC2CC(=O)O)cc1C#N (racemic) [listing 2 of 2 here]

Emax [1]: 98% | Emax [2]: 128% | Emax [3]: 54%
SMILES: CC(C)Oc1ccc(COc2ccc3c(c2)cc2n3CCC2CC(=O)O)cc1C#N (stereo in doubt; 19a)

EC50 [4]: 0.15 nM
SMILES: CC(C)Oc1ccc(COc2ccc3c(c2)cc2n3CCC2CC(=O)O)cc1C(F)(F)F (racemic) [listing 2 of 2 here]

Emax [1]: 116% | Emax [2]: 104%
SMILES: CC(C)Oc1ccc(COc2ccc3c(c2)cc2n3CCC2CC(=O)O)cc1C(F)(F)F (single isomer, unassigned; enantiomer 2) [listing 2 of 2 here]
